Experimental data as given in ChEMBL document CHEMBL1139513, “Synthesis and structure-activity relationships of novel selective factor Xa inhibitors with a tetrahydroisoquinoline ring” (J Med Chem, 2005).

Key:
Coagulation factor X = Coagulation factor X (Homo sapiens, UniProt P00742); test: Inhibitory concentration against human Coagulation factor X
[1] = Number of mice died after 1 day upon i.v. administration at 10 mg/kg into tail vein out of 3 animals tested; type: ADME, organism-based; parameters: dose 10 mg/kg, route intravenous; settings: mouse, in vivo, iv, 24 h
How it was run: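 Male ICR mice given a single 10 mg/kg bolus into the tail vein. Result is expressed as deaths per animals tested.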

Prothrombin = Prothrombin (Homo sapiens, UniProt P00734); test: Inhibitory concentration against human Coagulation factor II (thrombin)
Plasminogen = Plasminogen (Homo sapiens, UniProt P00747); test: Inhibitory concentration against human Plasmin
Plasminogen, sequence (P00747 97-580 limits assumed): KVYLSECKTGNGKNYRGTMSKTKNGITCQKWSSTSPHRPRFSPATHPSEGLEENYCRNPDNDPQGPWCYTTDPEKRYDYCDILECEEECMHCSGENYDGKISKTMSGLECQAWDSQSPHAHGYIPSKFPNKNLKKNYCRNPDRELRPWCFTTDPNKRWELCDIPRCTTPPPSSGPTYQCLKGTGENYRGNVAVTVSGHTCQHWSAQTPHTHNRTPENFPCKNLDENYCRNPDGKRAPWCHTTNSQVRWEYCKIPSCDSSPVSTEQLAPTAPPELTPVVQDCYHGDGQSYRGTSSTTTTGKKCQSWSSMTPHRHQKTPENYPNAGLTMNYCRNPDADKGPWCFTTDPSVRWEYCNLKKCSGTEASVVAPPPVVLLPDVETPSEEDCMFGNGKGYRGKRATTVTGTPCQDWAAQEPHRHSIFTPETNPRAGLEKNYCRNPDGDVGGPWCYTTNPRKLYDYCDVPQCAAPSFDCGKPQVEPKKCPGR
Plasminogen, sequence (P00747 581-810 limits assumed): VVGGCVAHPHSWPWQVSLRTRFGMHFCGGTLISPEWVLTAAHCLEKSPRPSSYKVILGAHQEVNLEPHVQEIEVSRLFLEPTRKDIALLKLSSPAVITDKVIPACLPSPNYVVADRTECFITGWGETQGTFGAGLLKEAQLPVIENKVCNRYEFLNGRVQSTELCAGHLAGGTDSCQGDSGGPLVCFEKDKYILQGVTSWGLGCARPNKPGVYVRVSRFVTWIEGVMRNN
How it was run: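 Plasmin assay, human enzyme at 0.02 U/mL as added, preincubated 10 min at 37 °C with vehicle or compound at 12.5, 25 and 50 µM final. S-2403 was added at 0.125 and 0.25 mM final and incubated 10 min at 37 °C. Stopped with 60% acetic acid; A405 of p-nitroaniline.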

Trypsin = Trypsin (Homo sapiens, UniProt P07477+P07478+P35030); test: Inhibitory concentration against human Trypsin; type: protein assay
How it was run: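 Human trypsin (5 U/mL as added) preincubated 10 min at 37 °C with vehicle or compound at 50, 100 and 200 µM final. S-2222 was added at 0.125 and 0.25 mM final and incubated 10 min at 37 °C. Stopped with 60% acetic acid; p-nitroaniline read at 405 nm.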

Coagulation factor X, sequence (P00742 41-179 limits assumed): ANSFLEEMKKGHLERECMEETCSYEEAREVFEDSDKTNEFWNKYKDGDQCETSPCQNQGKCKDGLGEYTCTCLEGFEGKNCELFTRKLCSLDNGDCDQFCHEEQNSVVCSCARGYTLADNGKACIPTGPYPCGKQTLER
Coagulation factor X, sequence (P00742 235-488 limits assumed): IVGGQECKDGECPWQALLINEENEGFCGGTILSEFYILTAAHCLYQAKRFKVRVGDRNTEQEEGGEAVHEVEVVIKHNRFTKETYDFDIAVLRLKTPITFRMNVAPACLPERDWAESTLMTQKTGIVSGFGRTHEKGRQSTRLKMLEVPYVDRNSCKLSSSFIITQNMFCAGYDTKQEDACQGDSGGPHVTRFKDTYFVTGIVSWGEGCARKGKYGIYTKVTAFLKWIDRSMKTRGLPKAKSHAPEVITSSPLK

IC50 (Prothrombin) [µM] | Ki (Plasminogen) [µM] | Ki (Trypsin) [µM] | Compound | IC50 (Coagulation factor X) [µM] | Mortality [1]
– | – | – | CCOC(=O)C1(COc2ccc3c(c2)CN(C(=N)N)CC3)CCN(c2cc[n+](C)cc2)CC1 | 1.13 | –
– | – | – | Cl.Cl.N=C(N)N1CCc2ccc(OCC3CCN(c4ccncc4)CC3)cc2C1 | 0.056 | 3
> 10 | – | – | N=C(N)N1CCCc2ccc(OCC3(C(=O)O)CCN(c4ccncc4)CC3)cc2C1 | > 10 | –
> 10 | – | – | CC(=O)N1CCC(COc2ccc3c(c2)CN(C(=N)N)CC3)CC1 | – | –
– | – | – | Cl.Cl.N=C(N)N1CCc2ccc(OCC3(C(=O)O)CCN(c4ccncn4)CC3)cc2C1 | 0.12 | 0
> 10 | – | – | N=C(N)c1ccc2ccc(OCC3(C(=O)O)CCN(c4ccncc4)CC3)cc2c1 | 0.51 | –
– | – | – | Cl.Cl.N=C(N)N1CCc2ccc(OCC3CCN(c4ccncc4CCC(=O)O)CC3)cc2C1 | 0.16 | 0
– | – | – | Cl.Cl.N=C(N)N1CCc2ccc(OCC3CCN(c4ccnc5ccccc45)CC3)cc2C1 | 0.42 | 3
– | – | – | COC(=O)c1cnccc1N1CCC(COc2ccc3c(c2)CN(C(=N)N)CC3)CC1.Cl.Cl | 0.27 | 3
– | – | – | CC(=N)N1CCC(COc2ccc3c(c2)CN(C(=N)N)CC3)CC1.Cl.Cl | 0.51 | 3
> 10 | – | – | N=C(N)N1CCc2ccc(OCC3CCN(Cc4ccccc4N)CC3)cc2C1 | 3.25 | –
– | – | – | Cc1cc(N2CCC(COc3ccc4c(c3)CN(C(=N)N)CC4)(C(=O)O)CC2)ccn1.Cl.Cl | 0.23 | 0
– | – | – | CCOC(=O)C1(COc2ccc3c(c2)CN(C(=N)N)CC3)CCN(c2ccncc2)CC1.Cl.Cl | 0.074 | 3
> 10 | – | – | N=C(N)N1CCc2ccc(S(=O)(=O)CC3(C(=O)O)CCN(c4ccncc4)CC3)cc2C1 | 5.44 | –
> 10 | – | – | N=C(N)N1CCc2ccc(S(=O)(=O)NC3(C(=O)O)CCN(c4ccncc4)CC3)cc2C1 | – | –
– | – | – | N=C(N)N1CCc2ccc(OCCC3(C(=O)O)CCN(c4ccncc4)CC3)cc2C1 | 0.23 | –
> 10 | – | – | N=C(N)N1CCc2ccc(OCC3CCN(Cc4cccc(N)c4)CC3)cc2C1 | 4.06 | –
> 10 | – | – | N=C(N)N1CCc2ccc(OCC3CCN(Cc4ccccn4)CC3)cc2C1 | 1.35 | –
– | – | – | Cl.Cl.Cl.N=C(N)N1CCc2ccc(OCC3CCN(Cc4ccncc4)CC3)cc2C1 | – | 3
– | – | – | Cl.Cl.N=C(N)N1CCc2ccc(OCC3(C(=O)O)CCN(c4ccncc4)CC3)cc2C1 | – | 0
> 10 | – | – | N=C(N)N1CCc2ccc(OCC3CCNCC3)cc2C1 | 3.34 | –
– | – | – | N=C(N)N1CCc2ccc(SCC3(C(=O)O)CCN(c4ccncc4)CC3)cc2C1 | 0.39 | –
– | 23 | 0.62 | CC(=N)N1CC[C@H](Oc2ccc([C@H](Cc3ccc4ccc(C(=N)N)cc4c3)C(=O)O)cc2)C1.Cl [DX-9065A HYDROCHLORIDE HYDRATE] | – | –

Compound | IC50 (Prothrombin) [µM] | Ki (Plasminogen) [µM] | Ki (Trypsin) [µM] | IC50 (Coagulation factor X) [µM] | Mortality [1]
Cl.Cl.N=C(N)N1CCc2ccc(OCC3CCN(c4ccncc4C(=O)O)CC3)cc2C1 | > 10 | – | – | 1.98 | 0
CCOC(=O)CCc1cnccc1N1CCC(COc2ccc3c(c2)CN(C(=N)N)CC3)CC1.Cl.Cl | > 10 | – | – | 0.19 | 3
